The list is not random: actives were taken first. Their share in the collection is about 2.4%.
Rpn11 block – Rpn11 (PSMD14) deubiquitinase inhibitors, primary screen, biochemical, fluorescence polarization, uHTS; 26S proteasome non-ATPase regulatory subunit 14 (Homo sapiens), O00487; human 26S proteasome, Ub4-pepOG fluorescence polarization; 20S core pre-blocked with epoxomicin; inhibition, % at 20 µM; 0.59% of 360,000 active; AID 588493, 2011;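 active = inhibition at 20 µM, scaled to each plate's controls, above about 33%, limit read from the data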
Neddyl block – inhibitors of cullin neddylation, primary screen, biochemical, TR-FRET, uHTS, NAE and Ubc12; inhibition, % at 25 µM; 0.58% of 360,000 active; in the data active = inhibition above about 36%
Target sequence (P61081 whole entry, looked up): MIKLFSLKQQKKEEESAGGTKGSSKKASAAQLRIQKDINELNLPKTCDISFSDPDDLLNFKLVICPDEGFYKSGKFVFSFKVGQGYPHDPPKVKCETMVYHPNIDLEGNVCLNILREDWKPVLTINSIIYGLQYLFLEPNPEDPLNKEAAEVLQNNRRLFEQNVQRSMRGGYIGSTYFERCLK
Target sequence (Q13564 whole entry, looked up): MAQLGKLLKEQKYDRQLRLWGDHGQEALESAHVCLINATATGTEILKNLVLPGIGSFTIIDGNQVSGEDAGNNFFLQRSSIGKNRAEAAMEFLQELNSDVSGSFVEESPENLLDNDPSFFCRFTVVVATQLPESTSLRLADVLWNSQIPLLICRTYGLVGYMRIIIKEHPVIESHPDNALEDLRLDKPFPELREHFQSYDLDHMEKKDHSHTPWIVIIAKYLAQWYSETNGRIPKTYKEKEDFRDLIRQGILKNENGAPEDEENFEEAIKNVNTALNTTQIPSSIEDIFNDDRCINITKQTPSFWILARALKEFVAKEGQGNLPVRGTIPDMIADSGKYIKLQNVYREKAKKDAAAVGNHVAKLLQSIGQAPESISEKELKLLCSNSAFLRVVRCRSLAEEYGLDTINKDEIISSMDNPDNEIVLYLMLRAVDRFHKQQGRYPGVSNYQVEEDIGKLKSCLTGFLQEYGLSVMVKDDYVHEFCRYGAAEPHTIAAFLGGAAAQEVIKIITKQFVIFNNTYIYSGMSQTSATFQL
CSN inh – inhibitors of CSN-mediated cullin deneddylation, primary screen, biochemical, fluorescence polarization, uHTS | COP9 signalosome complex subunit 5 (Homo sapiens), Q92905 | Purified CSN, SCF-Nedd8-OG deneddylation | inhibition, % at 12.5 µM | 0.38% of 360,000 active | AID 651999, 2013;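 active = pattern-corrected inhibition above about 35%, with an unprinted fluorescence ratio check between 0.5 and 1.5, limit read from the data, passing the limit was not always enough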
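Assay system: Purified human Csn5 enzyme expressed in HEK293T cells | Amount: Enzyme 0.24 nM | Measured by: Fluorescence polarization readout | Medium: Tris/NaCl/DTT buffer, pH 7.5 | Compound dosing: One concentration, 12.5 µM, 0.25% DMSO | Times: 90 min incubation of compound, enzyme and substrate at room temperature | Control set: no-enzyme wells high, enzyme-with-substrate wells low | Read-out: % inhibition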
HNF4A DNA FP – change in binding of human HNF4A to DNA, primary screen, biochemical, fluorescence polarization, FITC-DNA | 1 h | 0.3% of 360,000 active | activity change, % at 10 µM | Hepatocyte nuclear factor 4-alpha (Homo sapiens), P41235 | AID 1224865, 2016; in the data active = activity change above about 30%, passing the limit was not always enough
TbMetRS inhib – T. brucei MetRS inhibitors, primary screen, biochemical, luminescence | AID 624268, 2012 | purified T. brucei MetRS, ATP depletion, Kinase-Glo luminescence | 0.4% of 360,000 active | inhibition, % at 11.9 µM;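 active = inhibition above a per-plate cutoff of the control wells' mean inhibition plus 3 SD, cut at about 5.5% in these data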
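Assay system: T. brucei methionyl-tRNA synthetase, purified | Medium: HEPES buffer with MgCl2, KCl, DTT, spermine, BSA, pyrophosphatase | Compound: 11.9 µM single point | Incubation: 15 min enzyme-compound preincubation, 2 h reaction, 10 min detection, 25 °C | Measured by: Kinase-Glo luciferase luminescence reporting remaining unconsumed ATP | Measure: % inhibition normalized to control-well medians | Replication: Singlicate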
PREPL inh – PREPL enzyme inhibitors, primary screen, biochemical, fluorescence polarization; Prolyl endopeptidase-like (Homo sapiens), Q4J6C6; recombinant PREPL, fluorescence polarization activity-based probe; inhibition, % at 5.96 µM; 0.68% of 320,000 active; AID 2751, 2010; in the data active = inhibition above about 43%
Rpn11 confirm – Rpn11 (PSMD14) deubiquitinase inhibitors, confirmation, biochemical, fluorescence polarization, single concentration; 29% of 1,900 active; inhibition, % at 20 µM; AID 602318, 2012; shares compounds with Rpn11 block; purified human 26S proteasome, Ub4-pepOG fluorescence polarization; proteasome pretreated with epoxomicin
MMP-2 inh – MMP-2 enzyme inhibition, confirmation, counter-screen for RPN11 inhibitor project, biochemical, fluorescence, single concentration; shares compounds with Rpn11 block; recombinant MMP-2, FRET peptide cleavage fluorescence; inhibition, % at 20 µM; 4% of 1,900 active;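 note: human MMP-2 activated beforehand with APMA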
Thrombin FP – bovine thrombin protease inhibition, confirmation, counter-screen for Rpn11 inhibitor project, biochemical, fluorescence polarization, single concentration; shares compounds with Rpn11 block; bovine thrombin cleavage of Ub4-pepOG; inhibition, % at 20 µM; 13% of 1,900 active; AID 602333, 2012;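 active = mean inhibition at least 40% at 20 µM, or signal 3 deviations below plate average, so some actives read negative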
Hits are given with their value; 0 = inactive; - = not tested or not shown; + = active, no number. Cut-off read from the data, not from the text of the source, unless noted: active = inhibition above about 40%; inactive = the rest.

SMILES	Rpn11 block	Neddyl block	CSN inh	HNF4A DNA FP	TbMetRS inhib	PREPL inh	Rpn11 confirm	MMP-2 inh	Thrombin FP
Cc1nc(N2CCN(c3ccccc3O)CC2)c2c(-c3ccccc3)csc2n1	0	0	0	0	0	0	-	-	-
COc1ccc(C(C(=O)NC(C)(C)C)n2c(-c3ccc(-c4ccccc4)cc3)nc3ccccc32)cc1 (centres undefined)	-	0	0	0	0	-	-	-	-
O=c1[nH]c(Cc2ccccn2)nc2scc(-c3ccc(Cl)cc3)c12	0	0	0	0	0	0	-	-	-
Cc1ccc2[nH]c(O)c(N=Nc3ccccc3C)c2c1	54.0	0	0	0	0	0	64.5	0	0
O=C(NC(=S)Nc1cccc(NC(=S)NC(=O)c2ccccc2)c1)c1ccccc1	40.1	0	0	0	0	-	0	48.9	0
NC(=O)COc1ccc(/C=N\NC(=O)c2ccc(-c3ccccc3)cc2)cc1	124.6	-	0	0	0	0	0	0	0
COc1ccc(-c2ccc(C(=O)Nc3ccc4c(c3)OCO4)c3occc23)c(C)c1	0	0	0	0	0	-	-	-	-
Cc1ccc(OCCNC(=O)CNC(=O)c2ccc(Cl)c([N+](=O)[O-])c2)cc1	0	0	0	0	0	0	-	-	-
COc1ccc(CN2C[C@@H](CO)O[C@@H](n3cnc4c(NCc5ccco5)ncnc43)C2)cc1	0	0	0	0	0	-	-	-	-
CCOc1ccc(C(=O)CCC(=O)N2CCN(c3ncccn3)CC2)cc1	42.9	0	0	0	0	0	43.0	0	0
Cc1ccc2sc(NNC(=O)c3cc(=O)c4ccccc4o3)nc2c1C	48.2	0	0	0	0	0	0	0	0
S=C(c1cn(CCOc2cccc3ccccc23)c2ccccc12)N1CCCC1	46.0	0	0	0	0	0	51.8	0	0
CCOC(=O)[C@@H]1[C@H]2COc3ccc(Br)cc3[C@H]2N2C(=O)N(c3cccc(Cl)c3)C(=O)[C@]12C	0	0	0	0	0	0	-	-	-
CCCSc1nnc(CN2CCOCC2)n1C	121.7	0	0	0	0	0	0	0	0
O=C(O)c1ccc(NC(=S)Nc2ccccc2)cc1	34.3	0	0	0	0	0	0	0	0
Cn1cc(S(=O)(=O)CC(=O)N2CCCc3ccccc32)c2ccccc21	70	0	0	0	0	0	0	0	0
N#C/C(=C/C1=C(N2CCOCC2)C(=C/c2ccc(Cl)cc2Cl)/CC1)C(=O)Nc1ccccc1F	41.6	0	0	0	0	-	0	0	0
COc1ccc(-n2c(=O)/c(=C\c3cccs3)s/c2=C(/C#N)C(=O)NCCN2CCOCC2)cc1	105.3	0	0	0	0	0	0	0	43.7
COCCn1c(=NC(=O)c2cc(-c3cccs3)nc3ccccc23)sc2cc(S(N)(=O)=O)ccc21	58.5	0	0	0	0	0	0	0	0
O=C1CCC(C(=O)Nc2cccc(S(=O)(=O)Nc3ccccc3F)c2)=NN1	0	0	0	0	0	0	-	-	-
COc1cccc(-c2csc3nnc(SCC(=O)c4ccc(NC(C)=O)cc4)n23)c1	39.5	0	0	0	0	0	0	0	0
Nc1c(C(=O)O)sc2nc(-c3ccc(F)cc3)cc(-c3ccccc3)c12	53.3	0	0	0	0	0	0	0	0
CCC(CC)c1nc2cc(OC)c(OC)cc2c(=O)o1	+	0	0	0	0	0	0	0	0
C=CCn1c(O)c(C=Nc2ccc(Cc3ccncc3)cc2)c(=O)[nH]c1=S	47.5	0	0	0	0	0	0	0	0
O=C(CSc1nc2nc(-c3cccs3)cc(C(F)(F)F)c2c(=O)[nH]1)Nc1ccc(F)c(F)c1	40.1	0	0	0	0	0	56.8	0	0
SMILES	Rpn11 block	Neddyl block	CSN inh	HNF4A DNA FP	TbMetRS inhib	PREPL inh	Rpn11 confirm	MMP-2 inh	Thrombin FP
Cc1cc(C)cc(NS(=O)(=O)c2cnc(Cl)c(Cl)c2)c1	52.3	0	0	40.3	0	0	0	0	0
O=C(/C=C\Nc1ccc2c(c1)OCO2)c1cccs1	0	0	0	0	0	0	-	-	-
O=C(NCc1ccccc1F)c1ccc2c(c1)OCCO2	0	0	0	0	0	0	-	-	-
CCCc1cc(=O)oc2c(C)c(OCC(=O)N3CCC(C(N)=O)CC3)ccc12	0	0	0	0	0	0	-	-	-
CCS(=O)(=O)Nc1cccc(C2=NN(S(=O)(=O)CC)C(c3cccs3)C2)c1 (centres undefined)	0	0	0	0	0	0	-	-	-
COc1ccc(/C=C(\NC(=O)c2ccc(OC)cc2)C(=O)Nc2ccc(C(=O)O)cc2)cc1	0	0	0	0	0	-	-	-	-
COc1cc(/C=C2\SC(=Nc3ccc(O)cc3)NC2=O)cc(OC)c1O	45.1	0	0	0	0	0	0	0	0
C/C(=N\NC(=O)c1ccccc1F)c1cccc(NC(=O)c2ccc(C)cc2)c1	0	0	0	0	0	0	-	-	-
CC(=O)c1cn(CC(=O)NCc2ccc3c(c2)OCO3)c2ccccc12	93.2	0	0	0	0	0	0	0	0
CCOc1nc2cnccc2n(CC(=O)Nc2ccccc2C(=O)OC)c1=O	69.9	0	0	0	0	0	0	0	0
COC(=O)c1sc(N2C(=O)C(O)=C(C(=O)c3ccc(C)o3)C2c2ccc(F)cc2)nc1C (centres undefined)	53.8	0	0	0	0	0	0	0	0
CCCCCNC(=O)C(c1ccccc1)n1c(=O)c(-c2cc3ccccc3[nH]2)nc2ccccc21 (centres undefined)	-	-	0	0	0	-	-	-	-
CCN(CC)S(=O)(=O)c1cccc(NC(=O)c2cccc(S(=O)(=O)N3CCCC3)c2)c1	0	0	0	0	0	0	-	-	-

Screening data (PubChem)
